Laboratory results published in PMC5548968 (Clinical cancer research : an official journal of the …, 2016).

What was measured:
human CLL cells [1] = test: NSG primary CLL xenograft model, tumor burden in the spleen; format: in vivo, NSG mice; settings: drinking water, three weeks
In short: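 Spleen tumour burden in NSG mice engrafted with 1 × 10^8 primary CLL MNCs after busulfan priming. Mice got treated or vehicle drinking water from day −1 for 3 weeks. Homogenised, sieved, ACK-lysed splenocytes were surface-stained (CD45, CD19, CD3, CD5) and analysed by flow cytometry. Burden is the percentage of CLL cells among human CD45+ cells. Per-patient averages were compared by paired t-test.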

[2] = system: BCR stimulation by anti-IgM (CD69) in CLL patient MNCs; format: cell-based, human; settings: 1μM pretreatment 3 hours, anti-IgM 18 h
phospho-p65(S529) = test: in vitro phospho-flow in CLL patient MNCs, phospho-NF-κB p65; format: cell-based, human; settings: 1μM, one hour
In short: (§1)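 Primary CLL patient MNCs (n=5 patients) were treated in culture with or without 1μM test compound for 1 hour. Cells were fixed in 4% paraformaldehyde, permeabilised in 90% methanol and stained for phospho-PLCγ2(Y759), phospho-S6(S235/236) or phospho-p65(S529) with isotype controls. Flow cytometry gave the percent of CLL cells positive for each readout.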

phospho-BTK(Y223) [3] = format: in vivo, C57BL/6 mice; settings: 0.16mg/mL drinking water, one or four weeks, ex vivo anti-IgM
phospho-BTK(Y223) [4] = test: in vitro phospho-flow in CLL patient MNCs, phospho-BTK; format: cell-based, human; settings: 1μM, one hour
human CLL cells [5] = test: NSG primary CLL xenograft model, circulating CLL cell count per μL blood; format: in vivo, NSG mice; settings: drinking water, three weeks, whole blood
In short: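 Whole blood came from CLL-engrafted NSG mice after 3 weeks of treated or vehicle drinking water started at busulfan priming (day −1). Absolute human CLL cells (CD45+/CD19+/CD5+) per μL were counted by flow cytometry with counting beads. Values are averages of 2–5 mice per donor patient, compared by paired t-test.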

ERBB4 = settings: read-out: concentration inhibiting ERBB4; biochemical kinase assays; cited from earlier work
phospho-ERK(T202/Y204) = test: NSG primary CLL xenograft model, pERK in CLL cells from spleen; format: in vivo, NSG mice; settings: drinking water 0.3 or 0.16mg/mL, three weeks
In short: (§2)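 Human CLL patient MNCs were Ficoll-isolated and viably frozen. They were transferred at 1 × 10^8 cells/mouse into busulfan-primed NSG mice. Drinking-water dosing (0.3 or 0.16mg/mL; 0.06mg/mL in select experiments) started day −1, with vehicle controls. After 3 weeks, splenocytes were sieved, ACK-lysed, fixed (4% paraformaldehyde), permeabilised (90% methanol) and stained for pPLCγ2(Y759), pERK(T202/Y204) or Ki-67 against isotype controls. Mice were averaged per patient and compared by paired t-test.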

[6] = system: 395 wild-type human kinases; test: DiscoverRx KINOMEscan ATP site dependent competition binding assay, kinase panel; settings: 1μM compound
phospho-S6(S235/236) [7] = format: in vivo, C57BL/6 mice; settings: 0.16mg/mL drinking water, one or four weeks, ex vivo anti-IgM
In short: (§3)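 C57BL/6 recipients received 1 × 10^7 Eμ-TCL1 leukemic cells. Drinking water with 0.16mg/mL test compound or vehicle began once blood CD5+/CD19+ cells reached ≥10%. After 1 or 4 weeks, splenocytes were stimulated ex vivo with anti-IgM. Cells were stained for B220, CD3, pPLCγ2(Y1217) (n=7/group) or pS6(S235/236) (n=14/group). Median fluorescence was read in B220+CD3− cells as % change versus vehicle, by normalised unpaired t-test.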

phospho-S6(S235/236) [8] = test: in vitro phospho-flow in CLL patient MNCs, phospho-S6; format: cell-based, human; settings: 1μM, one hour
In short: as §1

phospho-PLCγ2(Y759) = test: NSG primary CLL xenograft model, pPLCγ2 in CLL cells from spleen; format: in vivo, NSG mice; settings: drinking water 0.3 or 0.16mg/mL, three weeks
In short: as §2

phospho-PLCγ2(Y1217) = format: in vivo, C57BL/6 mice; settings: 0.16mg/mL drinking water, one or four weeks, ex vivo anti-IgM
In short: as §3

[9] = system: BCR signaling (CD69 expression); format: in vivo, C57BL/6 mice; settings: for effective dose (CD69 expression): oral gavage 0.1 to 30mg/kg, splenocytes 3 hours after dose, anti-IgM 18 h
In short: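 Female C57BL/6 mice (5/group/dose) were gavaged with vehicle or test compound at 0.1–30mg/kg. Splenocytes were taken 3 hours later and stimulated with goat anti-mouse IgM at 10μg/mL for 18 hours (37°C, 5% CO2). After Fc blocking, cells were stained for CD19 and CD69, with 7-AAD to exclude dead cells. CD69 on >5,000 gated CD19+ cells per sample was measured by flow cytometry.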

BTK = settings: read-out: IC50 BTK; as previously reported; cited from earlier work
TEC = settings: read-out: concentration inhibiting TEC; biochemical kinase assays; cited from earlier work
murine BTK = murine BTK (Mus musculus, UniProt P35991); test: BTK occupancy probe ELISA, TCL1 adoptive transfer model splenocytes; format: in vivo; settings: 0.16mg/mL drinking water, one or four weeks
ITK = biological target: T1, ITK (Homo sapiens, UniProt Q08881); test: DiscoverRx KINOMEscan competition binding assay, ITK; settings: 1μM compound
T1 sequence (Q08881 1-620): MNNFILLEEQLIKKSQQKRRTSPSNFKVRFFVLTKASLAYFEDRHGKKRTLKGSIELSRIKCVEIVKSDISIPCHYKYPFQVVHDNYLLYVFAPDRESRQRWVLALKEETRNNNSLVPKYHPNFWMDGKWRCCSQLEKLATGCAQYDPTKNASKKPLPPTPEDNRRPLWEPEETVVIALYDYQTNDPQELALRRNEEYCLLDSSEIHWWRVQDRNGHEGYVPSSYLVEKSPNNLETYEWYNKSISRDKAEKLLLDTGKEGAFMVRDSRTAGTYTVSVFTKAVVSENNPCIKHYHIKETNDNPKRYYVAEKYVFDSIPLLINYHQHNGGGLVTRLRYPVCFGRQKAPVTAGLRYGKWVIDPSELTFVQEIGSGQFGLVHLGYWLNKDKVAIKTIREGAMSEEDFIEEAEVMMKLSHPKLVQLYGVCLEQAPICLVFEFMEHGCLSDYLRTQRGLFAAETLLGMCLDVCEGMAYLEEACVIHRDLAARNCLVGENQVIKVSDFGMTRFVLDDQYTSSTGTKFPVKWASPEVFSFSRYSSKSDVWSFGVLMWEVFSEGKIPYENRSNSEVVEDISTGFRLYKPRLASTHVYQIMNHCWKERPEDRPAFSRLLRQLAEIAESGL

human CLL cells [10] = test: NSG primary CLL xenograft model, CLL cell proliferation; format: in vivo, NSG mice; settings: drinking water, three weeks, spleen
In short: as §2

[11] = system: kinases containing a conserved cysteine residue that aligns with the Cys481 in BTK; settings: cited from earlier work

murine BTK, sequence (P35991 whole entry): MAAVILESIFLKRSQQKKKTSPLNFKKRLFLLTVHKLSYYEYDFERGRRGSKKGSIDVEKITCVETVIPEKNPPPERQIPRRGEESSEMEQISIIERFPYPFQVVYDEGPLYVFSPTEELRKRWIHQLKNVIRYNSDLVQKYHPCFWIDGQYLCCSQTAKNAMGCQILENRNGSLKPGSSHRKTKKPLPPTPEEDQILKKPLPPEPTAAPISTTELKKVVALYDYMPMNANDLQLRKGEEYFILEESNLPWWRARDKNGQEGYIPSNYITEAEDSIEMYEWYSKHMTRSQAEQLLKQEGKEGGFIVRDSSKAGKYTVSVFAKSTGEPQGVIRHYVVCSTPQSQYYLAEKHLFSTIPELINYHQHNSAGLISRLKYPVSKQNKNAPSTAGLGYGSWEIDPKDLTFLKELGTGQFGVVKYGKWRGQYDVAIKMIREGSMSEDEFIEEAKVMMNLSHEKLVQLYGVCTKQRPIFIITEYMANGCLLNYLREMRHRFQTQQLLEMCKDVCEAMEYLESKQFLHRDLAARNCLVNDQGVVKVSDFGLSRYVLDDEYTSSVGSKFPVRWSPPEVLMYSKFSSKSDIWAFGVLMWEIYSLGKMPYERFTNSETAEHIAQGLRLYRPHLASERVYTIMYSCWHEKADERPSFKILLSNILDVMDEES

With `CC#CC(=O)N1CCC[C@H]1c1nc(-c2ccc(C(=O)Nc3ccccn3)cc2)c2c(N)nccn12` [acalabrutinib, Acalabrutinib] the “median change in human CLL cells in the murine spleen (tumor burden) vs vehicle” value (human CLL cells [1]) was −33%, the “prevention of BCR stimulation by anti-IgM (CD69)” value [2] was “significantly prevented BCR stimulation” and the “median change in phosphorylation of NF-κB (p65)” value (phospho-p65(S529)) was −26%. The “median change in auto-phosphorylation of BTK vs vehicle” value (phospho-BTK(Y223) [3]) was −31%, the “median change in MFI of pBTK (autophosphorylation site)” value (phospho-BTK(Y223) [4]) was −15% and the “median change in CLL cells per μL of blood vs vehicle” value (human CLL cells [5]) was “+0.76%”. The IC50 (ERBB4) was < 100 nM, the “median change in phosphorylation of ERK vs vehicle” value (phospho-ERK(T202/Y204)) was −79% and the “binding across kinase panel” value [6] was “Minimal binding outside of BTK”. For the same compound, the “median change in pS6 induction vs vehicle” value (phospho-S6(S235/236) [7]) was −35%, the “median change in phosphorylation of S6” value (phospho-S6(S235/236) [8]) was −20% and the “median change in phosphorylation of PLCγ2 vs vehicle” value (phospho-PLCγ2(Y759)) was −68%. The “median change in phosphorylation of PLCγ2 vs vehicle” value (phospho-PLCγ2(Y1217)) was −22%, the “effective dose (CD69 expression)” value [9] was 1.3 mg/kg and the “inhibition of BCR signaling (CD69 expression) compared with ibrutinib” value ([9]; oral, 1mg/kg and 3mg/kg) was “significantly more than ibrutinib”. For the same compound, the IC50 (BTK) was 5.1 nM, the IC50 (TEC) was […] and the “drug occupancy of murine BTK” value (murine BTK) was ≥ 90%. For the same compound, the “inhibition of ITK” value (ITK) was “not significantly inhibited” and the “median change in Ki67 (CLL cell proliferation) vs vehicle” value (human CLL cells [10]) was −50%.
For `C=CC(=O)N1CCC[C@@H](n2nc(-c3ccc(Oc4ccccc4)cc3)c3c(N)ncnc32)C1` [ibrutinib, reference compound], the “IC50 values for all ten kinases with the conserved cysteine” value [11] is given as “low nanomolar range”, the “effective dose (CD69 expression)” value [9] is given as 2.9 mg/kg and the IC50 (BTK) is given as 1.5 nM.
